The text below walks through data of ChEMBL document CHEMBL3244104, “New inhibitors of platelet aggregation. 5'-Phosphate, 5'-phosphorothioate, and 5'-O-sulfamoyl derivatives of 2-substituted adenosine analogues” (J Med Chem, 1978).

Data set [1] deals with Platelet. The data set can be described thus: Antiplatelet activity in sheep platelet rich plasma assessed as inhibition of ADP-induced platelet aggregation pretreated for 2.5 mins followed by ADP addition by photometric analysis. In kind it is functional, cell-free. To be noted: Ovis aries. Summed up: (§1)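 Citrated sheep blood spun 24 min at 140g to give PRP, diluted with platelet-free plasma (1000g, 10 min) to 300 000-400 000 platelets/mm³. Aggregation read photometrically (Born method) at 37 °C in stirred PRP as light transmission or optical density change. Agents dissolved in saline buffered to pH 7.4 with sodium barbitone. ADP added to 0.67 μM.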

A short description of data set [2]: Antiplatelet activity in sheep platelet rich plasma assessed as inhibition of ADP-induced platelet aggregation pretreated for 2.5 mins followed by ADP addition by photometric analysis relative to adenosine. The class given is functional, Ovis aries. The procedure, abridged: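 Sheep PRP (300 000-400 000 platelets/mm³), 37 °C, stirred, Born photometric read-out. Analogue incubated 2.5 min before ADP (final 0.67 μM). Four doses per analogue. Rate taken as initial slope of the aggregation curve. Potency from log dose vs. percent inhibition plots, expressed relative to adenosine run on each PRP batch. Means of at least four determinations.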

Data set [3] concerns Platelet. The data set can be described thus: Antiplatelet activity in sheep platelet rich plasma assessed as inhibition of serotonin-induced platelet aggregation pretreated for 1 min followed by serotonin addition by photometric analysis. To be noted: Ovis aries. In kind it is functional, cell-free. The procedure, abridged:
(§2)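 Serotonin-induced aggregation in sheep PRP adjusted to 300 000-400 000 platelets/mm³, measured at 37 °C by Born photometry in stirred samples. Inhibitor given 1 min before serotonin, with serotonin final 1.6 μM. Agents dissolved in barbitone-buffered saline, pH 7.4.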

In data set [4] the test system is Rattus norvegicus. The data set can be described thus: Toxicity in anesthetized rat assessed as hypotensive potency up to 2.5 umol/kg, iv relative to adenosine. In kind it is organism-based. The note with it: in vivo.
Data set [5] relates to Rattus norvegicus. The data set can be described thus: Cardiotoxicity in anesthetized rat assessed as effect on heart rate up to 2.5 umol/kg, iv. To be noted: in vivo. In kind it is toxicity, organism-based.
The test system of data set [6] is Platelet. The data set can be described thus: Antiplatelet activity in sheep platelet rich plasma assessed as inhibition of ADP-induced platelet aggregation at 3.75 uM pretreated for 1 min followed by ADP addition by photometric analysis. To be noted: Ovis aries.
Data set [7] has as its system Platelet. The data set can be described thus: Antiplatelet activity in sheep platelet rich plasma assessed as inhibition of ADP-induced platelet aggregation at 100 uM pretreated for 1 min followed by ADP addition by photometric analysis. The note with it: Ovis aries. The class given is functional, cell-free. The procedure, abridged: as §1
Data set [8] deals with Platelet. The data set can be described thus: Antiplatelet activity in sheep platelet rich plasma assessed as inhibition of serotonin-induced platelet aggregation at 200 uM pretreated for 1 min followed by serotonin addition by photometric analysis. The class given is functional, cell-free. The note with it: Ovis aries. The procedure, abridged:
as §2

Data set [9] is described as follows: Stimulation of platelet aggregation in sheep platelet rich plasma at 100 uM pretreated for 1 min followed by ADP addition by photometric analysis. In kind it is ADME, cell-free, Ovis aries. Summed up: as §1
Data set [10] relates to Platelet. The data set can be described thus: Antiplatelet activity in sheep platelet rich plasma assessed as inhibition of ADP-induced platelet aggregation up to 300 uM pretreated for 2.5 mins followed by ADP addition by photometric analysis. In kind it is functional, cell-free. To be noted: Ovis aries. The procedure, abridged:
as §1

Data set [11] concerns Platelet. The data set can be described thus: Antiplatelet activity in sheep platelet rich plasma assessed as inhibition of serotonin-induced platelet aggregation at 100 uM pretreated for 1 min followed by serotonin addition by photometric analysis. In kind it is functional, cell-free. To be noted: Ovis aries. The procedure, abridged: as §2

Calls of active or inactive are those of the source. The calls are words filed in the database; no cut-off is given here.

For `CNc1nc(Cl)nc2c1ncn2[C@@H]1O[C@H](COP(=O)(O)O)[C@@H](O)[C@H]1O`, the inhibition entry in [1] is “Dose-dependent effect”. Moreover, in [2], the “fold change (FC)” value turned out to be 0.12. Also, in data set [3], the inhibition result is “inactive”.

With `CSc1nc(N)c2ncn([C@@H]3O[C@H](COP(=O)(O)O)[C@@H](O)[C@H]3O)c2n1`, the inhibition entry in data set [1] is “Dose-dependent effect”. The Activity in [4] is below 1%; in [5], “Non-toxic”. Also, in data set [2], the “fold change (FC)” value is given as 2.41. Besides, the inhibition result in data set [3] is “inactive”.

Take `N.N.Nc1nc(Cl)nc2c1ncn2[C@@H]1O[C@H](COP(O)(O)=S)[C@@H](O)[C@H]1O`: in [2], the “fold change (FC)” value was 0.44. Further, in data set [3], the inhibition result is “inactive”.

With `Nc1ncnc2c1ncn2[C@@H]1O[C@H](COP(O)(O)=S)[C@@H](O)[C@H]1O`, in data set [2], the “fold change (FC)” value amounted to 0.04. In data set [3], the inhibition result is “inactive”.

Consider `CCSc1nc(N)c2ncn([C@@H]3O[C@H](COP(=O)(O)O)[C@@H](O)[C@H]3O)c2n1`, for which the inhibition entry in data set [1] was “Dose-dependent effect”. Besides, the Activity is on record as below 1% in data set [4] and “Non-toxic” in data set [5]. The inhibition entry in data set [6] is “Active”. Further, the “fold change (FC)” value in data set [2] is 5.2. Also, in [3], the inhibition entry is “inactive”.

As to `CNc1nc(SC)nc2c1ncn2[C@@H]1O[C@H](COP(=O)(O)O)[C@@H](O)[C@H]1O`, the inhibition result in [1] was “Dose-dependent effect”. The “fold change (FC)” value in [2] was 0.46. Moreover, in data set [3], the inhibition result was “inactive”.

Take `Nc1ncnc2c1ncn2[C@@H]1O[C@H](COP(=O)(O)O)[C@@H](O)[C@H]1O` [ADENOSINE PHOSPHATE]: the inhibition result in data set [1] is “Dose-dependent effect”. In addition, the “fold change (FC)” value in data set [2] turned out to be 0.12. Besides, in data set [3], the inhibition entry is “inactive”.

Regarding `CSc1nc(N)c2ncn([C@@H]3O[C@H](COS(N)(=O)=O)[C@@H](O)[C@H]3O)c2n1`, the inhibition entry in [7] and in [8] was “Active” throughout.

In the case of `Nc1ncnc2c1ncn2[C@@H]1O[C@H](CO)[C@@H](O)[C@H]1O`, in data set [6], the inhibition entry is “Active”.

Turning to `CCSc1nc(N)c2ncn([C@@H]3O[C@H](COP(O)(O)=S)[C@@H](O)[C@H]3O)c2n1.N.N`, the figures for the Activity in data set [4] and in [5] were below 1% and “Non-toxic”, respectively. The inhibition result in data set [6] was “Active”. The “fold change (FC)” value in [2] stood at 13.4. Further, the inhibition result in data set [3] was “inactive”.

With `COc1nc(N)c2ncn([C@@H]3O[C@H](COP(=O)(O)O)[C@@H](O)[C@H]3O)c2n1`, the inhibition result in data set [1] was “Dose-dependent effect”. Further, in data set [2], the “fold change (FC)” value is listed as 0.034. In [3], the inhibition entry is “inactive”.

In the case of `Nc1nc(Cl)nc2c1ncn2[C@@H]1O[C@H](COP(=O)(O)O)[C@@H](O)[C@H]1O`, the inhibition result in data set [1] is “Dose-dependent effect”. Besides, in data set [2], the “fold change (FC)” value turned out to be 0.12. Besides, the inhibition entry in [3] was “inactive”.

For the compound `Nc1ncnc2c1ncn2[C@@H]1O[C@H](COS(N)(=O)=O)[C@@H](O)[C@H]1O`, the Activity entry in data set [9] is “Toxic”. Moreover, the inhibition entry in data set [10] was “inactive”. Besides, in data set [8], the inhibition result was “Active”.

For `Nc1nc(Cl)nc2c1ncn2[C@@H]1O[C@H](COS(N)(=O)=O)[C@@H](O)[C@H]1O`, in data set [9], the Activity result is on record as “Toxic”. In addition, the inhibition entry in data set [10] is “inactive”. Also, the inhibition entry in data set [11] was “Active”.

Regarding `CCNc1nc(N)c2ncn([C@@H]3O[C@H](COP(=O)(O)O)[C@@H](O)[C@H]3O)c2n1`, in data set [1], the inhibition entry is “Dose-dependent effect”. In [2], the “fold change (FC)” value stood at 0.027. In [3], the inhibition entry is “inactive”.

On to `CNc1nc(N)c2ncn([C@@H]3O[C@H](COP(=O)(O)O)[C@@H](O)[C@H]3O)c2n1`, for which the inhibition entry in [1] is “Dose-dependent effect”. Moreover, the “fold change (FC)” value in data set [2] amounted to 0.027. In addition, the inhibition entry in [3] is “inactive”.

Turning to `CSc1nc(N)c2ncn([C@@H]3O[C@H](COP(O)(O)=S)[C@@H](O)[C@H]3O)c2n1.N.N`, the Activity in data set [4] is below 1%; in data set [5], “Non-toxic”. Moreover, the “fold change (FC)” value in data set [2] was found to be 4. Besides, in data set [3], the inhibition entry is “inactive”.

Regarding `Nc1nc(C(F)(F)F)nc2c1ncn2[C@@H]1O[C@H](COP(=O)(O)O)[C@@H](O)[C@H]1O`, the inhibition result in data set [1] was “Dose-dependent effect”. Further, the “fold change (FC)” value in [2] was determined as 0.22. The inhibition entry in data set [3] was “inactive”.

Take `CCOc1nc(N)c2ncn([C@@H]3O[C@H](COP(=O)(O)O)[C@@H](O)[C@H]3O)c2n1`: in data set [1], the inhibition result was “Dose-dependent effect”. Besides, the “fold change (FC)” value in data set [2] is 0.103. Further, the inhibition entry in data set [3] was “inactive”.
